Source: ChEMBL document CHEMBL4433205, “Dual Pharmacophores Explored via Structure-Activity Relationship (SAR) Matrix: Insights into Potent, Bifunctional Opioid Ligand Design” (J Med Chem, 2019)
Active and inactive are the calls of the source.

Assays:
[1] = target: T1, Kappa-type opioid receptor (Homo sapiens, UniProt P41145); test: Displacement of [3H]diprenorphine from human kappa opioid receptor expressed in CHO cell membranes measured after 1 hr by liquid scintillation counting method
Procedure, shortened: (§1)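 Competition with 0.2 nM [3H]-diprenorphine on membranes (20 μg protein/tube) from stably transfected cells in 50 mM Tris-HCl pH 7.4, 1 h at room temperature with shaking; GF/C filtration, three washes, scintillation counting. Nonspecific binding defined with 10 μM naloxone.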

[2] = target: T2, Delta-type opioid receptor (Rattus norvegicus, UniProt P33533); test: Agonist activity at rat delta opioid receptor expressed in rat C6 cell membranes assessed as stimulation of [35S]GTPgammaS binding measured after 1 hr; type: functional
[3] = Lipophilicity, log P of the compound; type: physicochemical; settings: octanol/water
[4] = target: T3, Mu-type opioid receptor (Rattus norvegicus, UniProt P33535); test: Displacement of [3H]diprenorphine from rat mu opioid receptor expressed in rat C6 cell membranes measured after 1 hr by liquid scintillation counting method; procedure, shortened: as §1
[5] = target: T1, Kappa-type opioid receptor; test: Agonist activity at human kappa opioid receptor expressed in CHO cell membranes assessed as stimulation of [35S]GTPgammaS binding to G protein incubated for 1 hr relative to U69,593; type: functional
[6] = target: T1, Kappa-type opioid receptor; test: Agonist activity at human kappa opioid receptor expressed in CHO cell membranes assessed as stimulation of [35S]GTPgammaS binding measured after 1 hr; type: functional
[7] = species: Rattus norvegicus; test: Selectivity ratio of Ki for rat delta opioid receptor expressed in rat C6 cell membranes to Ki for rat mu opioid receptor expressed in rat C6 cell membranes; type: cell-based
Procedure, shortened: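 Competition binding against 0.2 nM [3H]-diprenorphine, using C6 membranes expressing rat MOR or rat DOR (20 μg protein/tube). Run in 50 mM Tris-HCl pH 7.4, 1 h at room temperature with shaking, then filtration and scintillation counting. Nonspecific binding with 10 μM naloxone.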

[8] = target: T3, Mu-type opioid receptor; test: Agonist activity at rat mu opioid receptor expressed in rat C6 cell membranes assessed as stimulation of [35S]GTPgammaS binding measured after 1 hr; type: functional
Procedure, shortened: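 Membranes (10–20 μg protein/tube) from stably transfected cells incubated 1 h at 25°C in 50 mM Tris-HCl, 100 mM NaCl, 5 mM MgCl2, pH 7.4, with 0.1 nM [35S]-GTPγS, 30 μM GDP and varying test concentrations; filtration, scintillation counting.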

[9] = target: Mu-type opioid receptor (Rattus norvegicus) (UniProt P33535); test: Agonist activity at rat mu opioid receptor expressed in rat C6 glioma cell membranes assessed as stimulation of [35S]GTPgammaS binding measured after 1 hr relative to DAMGO; type: functional
[10] = target: Delta-type opioid receptor (Rattus norvegicus) (UniProt P33533); test: Agonist activity at rat delta opioid receptor expressed in rat C6 cell membranes assessed as stimulation of [35S]GTPgammaS binding incubated for 1 hr relative to DPDPE; type: functional
[11] = target: T2, Delta-type opioid receptor; test: Displacement of [3H]diprenorphine from rat delta opioid receptor expressed in rat C6 cell membranes measured after 1 hr by liquid scintillation counting method
[12] = test system: Mus musculus; test: Antinociceptive activity in C57BL/6 mouse assessed as increase in latency to tail withdrawal up to 10 mg/kg, ip administered at 30 mins interval measured during compound dosing by warm water tail withdrawal assay relative to control; type: functional
Procedure, shortened: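 Male C57BL/6 mice, 20–30 g, 8–16 weeks. Saline ip, baseline latency 30 min later; then cumulative ip doses 1, 3.2, 10 mg/kg in 5% DMSO/saline at 30 min intervals, latency read 30 min after each. Tail tip (2–3 cm) in 50°C water, 20 s cutoff; expressed as % MPE (MPE = 20 s).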

Sequence of Delta-type opioid receptor (Rattus norvegicus) (P33533 whole entry): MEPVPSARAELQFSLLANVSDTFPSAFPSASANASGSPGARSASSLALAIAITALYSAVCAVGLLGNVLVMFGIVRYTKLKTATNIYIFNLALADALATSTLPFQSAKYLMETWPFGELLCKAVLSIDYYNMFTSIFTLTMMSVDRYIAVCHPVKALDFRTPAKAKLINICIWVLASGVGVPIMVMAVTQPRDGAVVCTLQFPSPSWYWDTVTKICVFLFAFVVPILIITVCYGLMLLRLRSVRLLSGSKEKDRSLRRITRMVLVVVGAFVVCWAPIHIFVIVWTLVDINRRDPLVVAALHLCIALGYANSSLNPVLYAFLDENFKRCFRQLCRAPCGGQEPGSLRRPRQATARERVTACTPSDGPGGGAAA
T2 sequence (P33533 whole entry): as above
T1 sequence (P41145 whole entry): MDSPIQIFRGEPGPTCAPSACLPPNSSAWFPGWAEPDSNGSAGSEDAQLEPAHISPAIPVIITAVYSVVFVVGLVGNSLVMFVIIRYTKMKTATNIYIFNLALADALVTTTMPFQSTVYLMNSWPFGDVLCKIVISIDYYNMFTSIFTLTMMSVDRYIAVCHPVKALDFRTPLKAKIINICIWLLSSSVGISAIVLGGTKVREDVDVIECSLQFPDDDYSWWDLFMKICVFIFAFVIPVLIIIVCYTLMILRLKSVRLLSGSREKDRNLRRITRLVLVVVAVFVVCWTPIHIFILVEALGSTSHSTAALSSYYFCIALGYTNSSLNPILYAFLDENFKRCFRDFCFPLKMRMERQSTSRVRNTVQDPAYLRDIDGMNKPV
Sequence of Mu-type opioid receptor (Rattus norvegicus) (P33535 whole entry): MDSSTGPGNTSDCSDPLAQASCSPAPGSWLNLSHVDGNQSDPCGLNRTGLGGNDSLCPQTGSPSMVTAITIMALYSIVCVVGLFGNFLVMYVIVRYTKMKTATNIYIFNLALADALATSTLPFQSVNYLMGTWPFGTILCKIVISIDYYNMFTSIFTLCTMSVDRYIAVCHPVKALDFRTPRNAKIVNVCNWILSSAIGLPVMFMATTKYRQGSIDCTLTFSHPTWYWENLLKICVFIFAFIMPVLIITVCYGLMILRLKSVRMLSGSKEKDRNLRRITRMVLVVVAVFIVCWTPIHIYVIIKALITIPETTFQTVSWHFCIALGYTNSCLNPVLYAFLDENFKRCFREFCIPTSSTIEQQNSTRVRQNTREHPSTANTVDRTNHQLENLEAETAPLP
T3 sequence (P33535 whole entry): as above

Row | SMILES | Ki [1] [nM] | EC50 ([2]; c6) | logP [3] | Ki [4] [nM] | Efficacy [5] | EC50 ([6]; cho) | Ratio Ki [7] | EC50 [8] [nM] | Efficacy [9] [%] | Efficacy [10] | Ki [11] [nM] | MPE [12] | EC50 ([2]; read-out: EC50) [nM] | EC50 ([6]; read-out: EC50) [nM]
1 | Cc1cc(O)cc(C)c1C[C@H](N)C(=O)N[C@@H]1CCN(C(=O)c2ccccc2)c2ccc(CN3CCc4ccccc4C3)cc21.O=C(O)C(F)(F)F | 160 | Not Active | 4.5 | 0.37 | inactive | Not Active | 11 | 4.2 | 93 | inactive | 4 | inactive | – | –
2 | Cc1cc(O)cc(C)c1C[C@H](N)C(=O)N[C@@H]1CCN(S(C)(=O)=O)c2ccc(Cc3cnc4ccccc4c3)cc21.O=C(O)C(F)(F)F | 7 | Not Active | 3.1 | 0.23 | inactive | Not Active | 3 | 0.26 | 96 | inactive | 0.64 | 50% | – | –
3 | Cc1cc(O)cc(C)c1C[C@H](N)C(=O)N[C@@H]1CCN(C(=O)C2CC2)c2ccc(Cc3ccc4ccccc4c3)cc21 | 117 | – | 5.1 | 0.05 | 38% | – | 7 | 0.42 | 85 | 32% | 0.37 | inactive | 1.9 | > 500
4 | Cc1cc(O)cc(C)c1C[C@H](N)C(=O)N[C@@H]1CCN(S(C)(=O)=O)c2ccc(Cc3ccc4ccccc4c3)cc21.O=C(O)C(F)(F)F | 27 | Not Active | 4.4 | 0.04 | inactive | Not Active | 24 | 0.23 | 102 | inactive | 0.95 | inactive | – | –
5 | Cc1cc(O)cc(C)c1C[C@H](N)C(=O)N[C@@H]1CCN(C(=O)c2ccccc2)c2ccc(Cc3cc4ccccc4o3)cc21.O=C(O)C(F)(F)F | 100 | Not Active | 5.2 | 0.35 | inactive | Not Active | 2 | 12 | 58 to 64 | inactive | 0.64 | inactive | – | –
6 | Cc1cc(O)cc(C)c1C[C@H](N)C(=O)N[C@@H]1CCN(C(=O)C2CC2)c2ccc(CN3CCc4ccccc4C3)cc21.O=C(O)C(F)(F)F | 40 | Not Active | 3.8 | 0.12 | inactive | Not Active | 7 | 0.52 | 95 | inactive | 0.88 | 60% | – | –
7 | Cc1cc(O)cc(C)c1C[C@H](N)C(=O)N[C@@H]1CCNc2ccc(Cc3cc4ccccc4o3)cc21.O=C(O)C(F)(F)F | 40 | Not Active | 4.3 | – | inactive | Not Active | 44 | 1.1 | 98 | inactive | 5 | 50% | – | –
8 | Cc1cc(O)cc(C)c1C[C@H](N)C(=O)N[C@@H]1CCNc2ccc(Cc3cnc4ccccc4c3)cc21.O=C(O)C(F)(F)F | 16 | Not Active | 3.7 | 0.1 | inactive | Not Active | 15 | 2.2 | 84 | inactive | 1.5 | inactive | – | –
9 | CC(=O)N1CC[C@@H](NC(=O)[C@@H](N)Cc2c(C)cc(O)cc2C)c2cc(Cc3ccc4ccccc4c3)ccc21 | – | – | 4.5 | – | – | – | – | – | – | – | – | – | – | –
10 | Cc1cc(O)cc(C)c1C[C@H](N)C(=O)N[C@@H]1CCN(C(=O)C2CC2)c2ccc(Cc3ccccc3)cc21 | – | – | 3.9 | – | – | – | – | – | – | – | – | – | – | –
11 | Cc1cc(O)cc(C)c1C[C@H](N)C(=O)N[C@@H]1CCN(S(C)(=O)=O)c2ccc(Cc3ccc4c(c3)OCCO4)cc21.O=C(O)C(F)(F)F | 46 | Not Active | 3 | 0.07 | 39% | – | 21 | 9 | 47 | inactive | 1.5 | 70% | – | > 500
12 | Cc1cc(O)cc(C)c1C[C@H](N)C(=O)N[C@@H]1CCN(C(=O)C2CC2)c2ccc(Cc3cnc4ccccc4c3)cc21.O=C(O)C(F)(F)F | 84 | – | 3.8 | 0.05 | inactive | Not Active | 2 | 0.34 | 47 | 84% | 0.08 | inactive | 0.71 | –
13 | CC(=O)N1CC[C@@H](NC(=O)[C@@H](N)Cc2c(C)cc(O)cc2C)c2cc(Cc3cc4ccccc4o3)ccc21 | 58 | – | 3.9 | 0.12 | 33% | – | 6 | 1.9 | 86 | 30% | 0.73 | inactive | 1.6 | > 500
14 | Cc1cc(O)cc(C)c1C[C@H](N)C(=O)N[C@@H]1CCN(C(=O)c2ccccc2)c2ccc(Cc3cnc4ccccc4c3)cc21.O=C(O)C(F)(F)F | 100 | Not Active | – | 0.04 | inactive | Not Active | – | 1 | 43 | – | 0.74 | 100% | – | –
15 | Cc1cc(O)cc(C)c1C[C@H](N)C(=O)N[C@@H]1CCNc2ccc(Cc3ccc4ccccc4c3)cc21 | – | – | 4.9 | – | – | – | – | – | – | – | – | – | – | –
16 | CC(=O)N1CC[C@@H](NC(=O)[C@@H](N)Cc2c(C)cc(O)cc2C)c2cc(Cc3ccccc3)ccc21 | – | – | 3.4 | – | – | – | – | – | – | – | – | – | – | –
17 | Cc1cc(O)cc(C)c1C[C@H](N)C(=O)N[C@@H]1CCN(C(=O)c2ccccc2)c2ccc(Cc3ccccc3)cc21 | – | – | 4.6 | – | – | – | – | – | – | – | – | – | – | –
18 | Cc1cc(O)cc(C)c1C[C@H](N)C(=O)N[C@@H]1CCN(C(=O)C2CC2)c2ccc(Cc3ccc4c(c3)OCCO4)cc21.O=C(O)C(F)(F)F | 412 | Not Active | 3.7 | 0.28 | inactive | Not Active | 0.7 | 6 | 36 | inactive | 0.19 | inactive | – | –
19 | Cc1cc(O)cc(C)c1C[C@H](N)C(=O)N[C@@H]1CCNc2ccc(CN3CCc4ccccc4C3)cc21.O=C(O)C(F)(F)F | 2.2 | Not Active | 3.7 | 0.03 | 25% | – | – | 0.4 | 105 | inactive | 3.1 | inactive | – | 90
20 | Cc1cc(O)cc(C)c1C[C@H](N)C(=O)N[C@@H]1CCN(C(=O)C2CC2)c2ccc(Cc3cc4ccccc4o3)cc21.O=C(O)C(F)(F)F | 98 | – | 4.5 | 0.05 | inactive | Not Active | – | 0.9 | 89 | 52% | 0.26 | inactive | 3.7 | –
21 | Cc1cc(O)cc(C)c1C[C@H](N)C(=O)N[C@@H]1CCNc2ccc(Cc3ccc4c(c3)OCCO4)cc21.O=C(O)C(F)(F)F | – | Not Active | 3.5 | – | inactive | Not Active | 16 | 7.3 | 88 | inactive | – | inactive | – | –
